Data as given in ChEMBL document CHEMBL1165943, “Design and synthesis of new anticancer pyrimidines with multiple-kinase inhibitory effect” (Bioorg Med Chem, 2010).

Columns and labels:
[1] = test system: UACC-257; assay: Growth inhibition of human UACC257 cells after 48 hrs by sulforhodamine B assay; type: functional, cell-based; details: UACC-257, 48 h
Outline: (§1)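 Cells grown in RPMI 1640 with 5% FBS and 2 mM L-glutamine, seeded at 5,000–40,000 cells/well according to doubling time. After 24 h, time-zero plates are TCA-fixed. Five concentrations (10-fold or ½log dilutions, DMSO stocks) are applied for 48 h at 37 °C, 5% CO₂. Cells are TCA-fixed, SRB-stained and read at 515 nm. IC₅₀ is taken from [(Ti−Tz)/(C−Tz)]×100 = 50.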

[2] = test system: IGROV-1; assay: Growth inhibition of human IGROV1 cells after 48 hrs by sulforhodamine B assay; type: functional, cell-based; details: IGROV-1, 48 h; outline: as §1
[3] = test system: OVCAR-8; assay: Growth inhibition of human OVCAR8 cells after 48 hrs by sulforhodamine B assay; type: functional, cell-based; details: Homo sapiens, OVCAR-8, 48 h; outline: as §1
[4] = test system: NCI/ADR-RES; assay: Growth inhibition of human NCI/ADR-RES cells after 48 hrs by sulforhodamine B assay; type: functional, cell-based; details: Homo sapiens, NCI/ADR-RES, 48 h; outline: as §1
[5] = test system: 786-0; assay: Growth inhibition of human 786-0 cells after 48 hrs by sulforhodamine B assay; type: functional, cell-based; details: 786-0, 48 h
Outline: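 Five-dose SRB assay. Cells in RPMI 1640 with 5% FBS and 2 mM L-glutamine were seeded at 5,000–40,000 cells/well, with a TCA-fixed time-zero plate (Tz) taken at 24 h. Compound stocks were in DMSO, serially diluted 10-fold or ½-log to five concentrations, and incubated 48 h at 37 °C. Plates were stained with SRB and read at 515 nm. IC₅₀ was taken where [(Ti−Tz)/(C−Tz)]×100 = 50.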

[6] = test system: EKVX; assay: Cytotoxicity against human EKVX cells assessed as cell growth at 0.001 uM after 48 hrs by sulforhodamine B assay; type: functional; details: read-out: Activity
[7] = test system: U-251; assay: Cytotoxicity against human U251 cells assessed as cell growth at 0.001 uM after 48 hrs by sulforhodamine B assay; type: functional; details: U-251, 48 h, read-out: Activity
[8] = test system: LOX IMVI; assay: Cytotoxicity against human LOXIMVI cells assessed as cell growth at 0.001 uM after 48 hrs by sulforhodamine B assay; type: functional; details: read-out: Activity
[9] = test system: SK-MEL-2; assay: Cytotoxicity against human SK-MEL-2 cells assessed as cell growth at 0.001 uM after 48 hrs by sulforhodamine B assay; type: functional; details: SK-MEL-2, 48 h, read-out: Activity
[10] = test system: OVCAR-4; assay: Cytotoxicity against human OVCAR4 cells assessed as cell growth at 0.001 uM after 48 hrs by sulforhodamine B assay; type: functional; details: OVCAR-4, 48 h, read-out: Activity
[11] = test system: SNB-75; assay: Cytotoxicity against human SNB75 cells assessed as cell growth at 100 nM after 48 hrs by sulforhodamine B assay; type: functional; details: SNB-75, 48 h, read-out: Activity
[12] = test system: UACC-257; assay: Cytotoxicity against human UACC257 cells assessed as cell growth at 100 nM after 48 hrs by sulforhodamine B assay; type: functional; details: UACC-257, 48 h, read-out: Activity
[13] = test system: OVCAR-3; assay: Cytotoxicity against human OVCAR-3 cells assessed as cell growth at 100 nM after 48 hrs by sulforhodamine B assay; type: functional; details: OVCAR-3, 48 h, read-out: Activity
[14] = test system: NCI-H522; assay: Cytotoxicity against human NCI-H522 cells assessed as cell growth at 0.01 uM after 48 hrs by sulforhodamine B assay; type: functional; details: NCI-H522, 48 h, read-out: Activity
[15] = test system: SW-620; assay: Cytotoxicity against human SW620 cells assessed as cell growth at 0.01 uM after 48 hrs by sulforhodamine B assay; type: functional; details: SW-620, 48 h, read-out: Activity
[16] = test system: UO-31; assay: Cytotoxicity against human UO31 cells assessed as cell growth at 100 nM after 48 hrs by sulforhodamine B assay; type: functional; details: UO-31, 48 h, read-out: Activity
[17] = test system: SK-MEL-2; assay: Cytotoxicity against human SK-MEL-2 cells assessed as cell growth at 10 uM after 48 hrs by sulforhodamine B assay; type: functional; details: SK-MEL-2, 48 h, read-out: Activity
[18] = test system: UACC-257; assay: Cytotoxicity against human UACC257 cells assessed as cell growth at 10 uM after 48 hrs by sulforhodamine B assay; type: functional; details: UACC-257, 48 h, read-out: Activity
[19] = test system: OVCAR-4; assay: Cytotoxicity against human OVCAR4 cells assessed as cell growth at 10 uM after 48 hrs by sulforhodamine B assay; type: functional; details: OVCAR-4, 48 h, read-out: Activity
[20] = test system: COLO 205; assay: Cytotoxicity against human COLO205 cells assessed as cell growth at 1 uM after 48 hrs by sulforhodamine B assay; type: functional; details: COLO 205, 48 h, read-out: Activity
Outline: (§2)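 Cells grown in RPMI 1640 with 5% FBS and 2 mM L-glutamine, seeded at 5,000–40,000 cells/well by doubling time. Time-zero plates TCA-fixed after 24 h. Five concentrations (10-fold or half-log dilutions from DMSO stock) added; 48 h at 37 °C, 5% CO2. Cold TCA fixation (final 10%, 60 min, 4 °C), 0.4% SRB stain, dye solubilized in 10 mM trizma base, A515.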

[21] = test system: SF-295; assay: Cytotoxicity against human SF295 cells assessed as cell growth at 1 uM after 48 hrs by sulforhodamine B assay; type: functional; details: SF-295, 48 h, read-out: Activity
[22] = test system: SNB-19; assay: Cytotoxicity against human SNB19 cells assessed as cell growth at 1 uM after 48 hrs by sulforhodamine B assay; type: functional; details: SNB-19, 48 h, read-out: Activity
[23] = test system: SNB-75; assay: Cytotoxicity against human SNB75 cells assessed as cell growth at 1 uM after 48 hrs by sulforhodamine B assay; type: functional; details: SNB-75, 48 h, read-out: Activity
[24] = test system: BT-549; assay: Cytotoxicity against human BT549 cells assessed as cell growth at 0.01 uM after 48 hrs by sulforhodamine B assay; type: functional; details: BT-549, 48 h, read-out: Activity; outline: as §2
[25] = test system: LOX IMVI; assay: Cytotoxicity against human LOXIMVI cells assessed as cell growth at 1 uM after 48 hrs by sulforhodamine B assay; type: functional; details: read-out: Activity
[26] = test system: OVCAR-5; assay: Cytotoxicity against human OVCAR5 cells assessed as cell growth at 1 uM after 48 hrs by sulforhodamine B assay; type: functional; details: OVCAR-5, 48 h, read-out: Activity
[27] = test system: NCI-H460; assay: Cytotoxicity against human NCI-H460 cells assessed as cell growth at 10 uM after 48 hrs by sulforhodamine B assay; type: functional; details: NCI-H460, 48 h, read-out: Activity
[28] = test system: SF-268; assay: Growth inhibition of human SF268 cells after 48 hrs by sulforhodamine B assay; type: functional, cell-based; details: SF-268, 48 h; outline: as §1
[29] = read-out: LC50 (the source's name)

**Q.** With `CC(=O)Nc1cccc(-c2ccc(-c3ccnc(NC(=O)Nc4cc(C(F)(F)F)cc(C(F)(F)F)c4)n3)cn2)c1.Cl` as the compound, how does the GI50 [1] read?
**A.** 1.69 µM

**Q.** And the IC50 [1]?
**A.** 1.69 µM

**Q.** What about the TGI [1] of the same compound?
**A.** 4.32 µM

**Q.** And the CC50 [1, 29]?
**A.** 13.2 µM

**Q.** And the GI50 [2]?
**A.** 2.68 µM

**Q.** And the IC50 [2]?
**A.** 2.68 µM

**Q.** And the TGI [2]?
**A.** 9.46 µM

**Q.** And the CC50 [2, 29]?
**A.** > 100 µM

**Q.** And the GI50 [3]?
**A.** 2.07 µM

**Q.** What about the TGI [3] of the same compound?
**A.** 5.93 µM

**Q.** What about the IC50 ([3]; read-out: IC50) of the same compound?
**A.** 2.07 µM

**Q.** What about the CC50 [3, 29] of the same compound?
**A.** 26.4 µM

**Q.** What about the GI50 [4] of the same compound?
**A.** 3.66 µM

**Q.** What about the TGI [4] of the same compound?
**A.** 47.4 µM

**Q.** What about the IC50 ([4]; read-out: IC50) of the same compound?
**A.** 3.66 µM

**Q.** And the CC50 [4, 29]?
**A.** > 100 µM

**Q.** What about the GI50 [5] of the same compound?
**A.** 3.66 µM

**Q.** What about the IC50 [5] of the same compound?
**A.** 3.66 µM

**Q.** And the LC50 (50% lethal concentration) [5]?
**A.** 39.9 µM

**Q.** What about the TGI [5] of the same compound?
**A.** 15.9 µM

**Q.** What about the growth at 0.001 µM [6] of the same compound?
**A.** 90%

**Q.** And the growth at 0.001 µM [7]?
**A.** 98%

**Q.** And the growth at 0.001 µM [8]?
**A.** 95%

**Q.** What about the growth at 0.001 µM [9] of the same compound?
**A.** 95%

**Q.** And the growth at 0.001 µM [10]?
**A.** 32%

**Q.** And the growth at 0.1 µM [11]?
**A.** 67%

**Q.** And the growth at 0.1 µM [12]?
**A.** 78%

**Q.** And the growth at 0.1 µM [13]?
**A.** 67%

**Q.** What about the growth at 0.01 µM [14] of the same compound?
**A.** 77%

**Q.** And the growth at 0.01 µM [15]?
**A.** 95%

**Q.** What about the growth at 0.1 µM [16] of the same compound?
**A.** 70%

**Q.** What about the growth at 10 µM [17] of the same compound?
**A.** -83%

**Q.** And the growth at 10 µM [18]?
**A.** -89%

**Q.** And the growth at 10 µM [19]?
**A.** -87%

**Q.** And the growth at 1 µM [20]?
**A.** 52%

**Q.** And the growth at 1 µM [21]?
**A.** -15%

**Q.** What about the growth at 1 µM [22] of the same compound?
**A.** 29%

**Q.** What about the growth at 1 µM [23] of the same compound?
**A.** 54%

**Q.** What about the growth at 0.01 µM [24] of the same compound?
**A.** 91%

**Q.** What about the growth at 1 µM [25] of the same compound?
**A.** -40%

**Q.** And the growth at 1 µM [26]?
**A.** 62%

**Q.** What about the growth at 10 µM [27] of the same compound?
**A.** -60%

**Q.** And the GI50 [28]?
**A.** 4.92 µM

**Q.** And the IC50 [28]?
**A.** 4.92 µM

**Q.** What about the TGI [28] of the same compound?
**A.** 23.9 µM

**Q.** And the CC50 [28, 29]?
**A.** 98.7 µM
